Data set [1] has as its target T1, Muscarinic acetylcholine receptor M2 (Homo sapiens, UniProt P08172).
T1 sequence (P08172 whole entry): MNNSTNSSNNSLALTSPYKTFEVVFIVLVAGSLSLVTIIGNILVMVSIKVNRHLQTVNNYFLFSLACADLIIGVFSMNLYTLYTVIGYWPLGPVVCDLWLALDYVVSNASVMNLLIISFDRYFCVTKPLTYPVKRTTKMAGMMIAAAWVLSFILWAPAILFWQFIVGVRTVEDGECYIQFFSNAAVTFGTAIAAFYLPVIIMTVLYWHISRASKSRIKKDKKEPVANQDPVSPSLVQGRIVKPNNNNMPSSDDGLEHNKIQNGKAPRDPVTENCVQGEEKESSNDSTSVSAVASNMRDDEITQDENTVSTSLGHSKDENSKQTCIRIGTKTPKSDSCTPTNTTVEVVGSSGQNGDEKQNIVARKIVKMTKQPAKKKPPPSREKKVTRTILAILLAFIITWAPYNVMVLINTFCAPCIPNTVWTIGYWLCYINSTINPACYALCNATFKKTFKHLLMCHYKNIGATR
The data set can be described thus: Displacement of [3H] NMS from muscarinic M2 receptor (unknown origin). The essentials: (§1)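 Radioligand competition binding; Ki given as mean ± SD from two individual experiments, each run in triplicate.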

The next data set addresses D(1B) dopamine receptor (Homo sapiens, UniProt P21918). As to the kind of experiment: Displacement of [3H] SCH23390 from D5 receptor (unknown origin).
Data set [2] addresses T2, Alpha-1A adrenergic receptor (Homo sapiens, UniProt P35348).
T2 sequence (P35348 whole entry): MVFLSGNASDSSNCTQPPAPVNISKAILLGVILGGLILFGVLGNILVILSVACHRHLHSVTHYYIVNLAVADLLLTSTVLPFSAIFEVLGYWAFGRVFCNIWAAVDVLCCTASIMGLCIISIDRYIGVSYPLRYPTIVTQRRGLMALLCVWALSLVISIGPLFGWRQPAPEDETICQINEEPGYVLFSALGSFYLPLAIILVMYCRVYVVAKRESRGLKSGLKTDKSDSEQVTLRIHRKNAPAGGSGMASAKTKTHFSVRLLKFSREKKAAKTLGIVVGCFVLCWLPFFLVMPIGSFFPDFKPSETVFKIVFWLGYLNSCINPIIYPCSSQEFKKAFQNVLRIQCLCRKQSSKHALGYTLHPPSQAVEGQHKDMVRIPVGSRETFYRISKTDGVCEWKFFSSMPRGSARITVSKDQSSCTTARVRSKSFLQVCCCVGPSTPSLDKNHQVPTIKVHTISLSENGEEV
As to the kind of experiment: Displacement of [3H] prazosin from alpha1A adrenergic receptor (unknown origin).

Data set [3] has as its target T3, D(2) dopamine receptor (Homo sapiens, UniProt P14416). As to the kind of experiment: Displacement of [3H] Spiperone from human D2L receptor expressed in CHO cells by competitive radioligand binding assay. The class given is cell-based.
In data set [4] the target is T3, D(2) dopamine receptor. The data set can be described thus: Displacement of [3H] Spiperone from human D2S receptor expressed in CHO cells by competitive radioligand binding assay. The class given is cell-based.
Data set [5] deals with Delta-type opioid receptor (Homo sapiens, UniProt P41143). As to the kind of experiment: Displacement of [3H] diprenorphine from delta opioid receptor (unknown origin).
Chain of Delta-type opioid receptor (P41143 whole entry): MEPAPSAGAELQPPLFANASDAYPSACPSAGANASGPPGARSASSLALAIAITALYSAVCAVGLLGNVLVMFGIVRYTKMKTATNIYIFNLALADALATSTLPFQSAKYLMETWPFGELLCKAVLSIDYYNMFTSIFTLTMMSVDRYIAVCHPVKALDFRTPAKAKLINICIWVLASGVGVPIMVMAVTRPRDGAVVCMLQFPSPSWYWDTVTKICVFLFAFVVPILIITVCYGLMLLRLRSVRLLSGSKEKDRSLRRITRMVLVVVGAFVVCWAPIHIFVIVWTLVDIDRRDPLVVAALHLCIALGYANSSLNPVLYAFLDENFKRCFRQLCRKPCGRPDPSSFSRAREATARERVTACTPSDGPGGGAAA
The target in the next data set is D(1A) dopamine receptor (Homo sapiens, UniProt P21728). As to the kind of experiment: Displacement of [3H] SCH23390 from D1 receptor (unknown origin).
Chain of D(1A) dopamine receptor (P21728 whole entry): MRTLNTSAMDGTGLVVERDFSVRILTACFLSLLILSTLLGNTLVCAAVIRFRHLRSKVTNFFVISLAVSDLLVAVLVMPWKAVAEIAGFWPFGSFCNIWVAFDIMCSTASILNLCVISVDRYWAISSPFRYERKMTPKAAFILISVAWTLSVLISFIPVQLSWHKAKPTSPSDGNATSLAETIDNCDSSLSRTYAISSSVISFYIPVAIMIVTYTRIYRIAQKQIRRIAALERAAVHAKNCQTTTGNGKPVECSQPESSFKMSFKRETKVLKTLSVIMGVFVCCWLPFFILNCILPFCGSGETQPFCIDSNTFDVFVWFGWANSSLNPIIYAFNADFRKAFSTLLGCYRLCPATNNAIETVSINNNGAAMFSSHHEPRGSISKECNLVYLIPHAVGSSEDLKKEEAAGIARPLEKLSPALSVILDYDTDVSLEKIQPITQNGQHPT
Data set [6] addresses T4, Muscarinic acetylcholine receptor M1 (Homo sapiens, UniProt P11229).
T4 sequence (P11229 whole entry): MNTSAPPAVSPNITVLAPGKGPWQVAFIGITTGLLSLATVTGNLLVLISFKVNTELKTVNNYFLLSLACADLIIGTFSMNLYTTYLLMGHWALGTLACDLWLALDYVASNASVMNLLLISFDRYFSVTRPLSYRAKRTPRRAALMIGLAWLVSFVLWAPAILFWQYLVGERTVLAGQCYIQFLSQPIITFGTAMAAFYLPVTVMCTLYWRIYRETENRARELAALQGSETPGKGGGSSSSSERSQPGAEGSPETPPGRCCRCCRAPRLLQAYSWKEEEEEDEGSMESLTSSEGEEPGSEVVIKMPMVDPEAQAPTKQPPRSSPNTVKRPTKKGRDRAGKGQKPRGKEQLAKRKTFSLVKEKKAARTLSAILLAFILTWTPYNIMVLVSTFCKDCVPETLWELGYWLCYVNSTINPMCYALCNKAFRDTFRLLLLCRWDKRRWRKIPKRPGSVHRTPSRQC
The data set can be described thus: Displacement of [3H] NMS from muscarinic M1 receptor (unknown origin). The essentials: as §1

Data set [7] has as its target Muscarinic acetylcholine receptor M3 (Homo sapiens, UniProt P20309). The data set can be described thus: Displacement of [3H] NMS from muscarinic M3 receptor (unknown origin). The essentials:
as §1

Data set [8] addresses T5, 5-hydroxytryptamine receptor 1A (Homo sapiens, UniProt P08908).
T5 sequence (P08908 whole entry): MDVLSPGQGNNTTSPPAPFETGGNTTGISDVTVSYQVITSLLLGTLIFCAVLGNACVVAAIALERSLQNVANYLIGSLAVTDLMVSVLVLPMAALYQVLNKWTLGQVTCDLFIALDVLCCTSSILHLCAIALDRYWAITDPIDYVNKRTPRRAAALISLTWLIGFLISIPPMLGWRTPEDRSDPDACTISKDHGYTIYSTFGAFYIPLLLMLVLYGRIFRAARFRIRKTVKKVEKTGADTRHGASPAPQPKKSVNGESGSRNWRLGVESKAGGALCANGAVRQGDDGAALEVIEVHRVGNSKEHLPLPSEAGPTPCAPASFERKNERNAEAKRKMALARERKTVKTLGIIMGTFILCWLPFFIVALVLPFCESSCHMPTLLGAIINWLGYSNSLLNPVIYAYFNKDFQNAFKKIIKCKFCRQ
As to the kind of experiment: Displacement of [3H] WAY100635 from 5HT1A receptor (unknown origin). The essentials: as §1

Data set [9] in a line: Drug metabolism in Sprague-Dawley rat liver microsomes assessed as unchanged remaining parent compound at 20 uM measured after 120 mins in presence of NADPH by LC-ESI-MS analysis. The class given is ADME, Microsome. As to conditions: read-out: Drug metabolism.
For data set [10], the target named is T6, Alpha-2A adrenergic receptor (Homo sapiens, UniProt P08913).
T6 sequence (P08913 whole entry): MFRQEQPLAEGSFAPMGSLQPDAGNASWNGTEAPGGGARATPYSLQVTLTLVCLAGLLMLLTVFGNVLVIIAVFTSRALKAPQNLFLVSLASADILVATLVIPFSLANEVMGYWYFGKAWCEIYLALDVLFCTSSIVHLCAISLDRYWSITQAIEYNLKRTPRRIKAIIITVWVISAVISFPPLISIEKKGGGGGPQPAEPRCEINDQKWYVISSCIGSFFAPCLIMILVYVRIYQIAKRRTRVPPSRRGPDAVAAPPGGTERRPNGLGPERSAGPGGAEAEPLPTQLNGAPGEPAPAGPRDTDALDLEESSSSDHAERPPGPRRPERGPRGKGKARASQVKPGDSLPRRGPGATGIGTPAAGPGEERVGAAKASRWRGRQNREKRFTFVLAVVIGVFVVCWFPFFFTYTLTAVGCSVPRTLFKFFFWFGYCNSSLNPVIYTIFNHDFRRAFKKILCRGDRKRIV
As to the kind of experiment: Displacement of [3H] RX821002 from alpha2A adrenergic receptor (unknown origin).

Data set [11] addresses Beta-1 adrenergic receptor (Homo sapiens, UniProt P08588). The data set can be described thus: Displacement of [3H] CGP12177 from beta1 adrenergic receptor (unknown origin).
Data set [12] deals with Kappa-type opioid receptor (Homo sapiens, UniProt P41145). The data set can be described thus: Displacement of [3H] diprenorphine from kappa opioid receptor (unknown origin). The method, boiled down:
as §1

A short description of data set [13]: Drug metabolism in Sprague-Dawley rat liver microsomes assessed as metabolite formation at 20 uM measured after 120 mins in presence of NADPH by LC-ESI-MS analysis. In kind it is ADME, Microsome. As to conditions: 2 h.
Another data set has as its target D(3) dopamine receptor (Homo sapiens, UniProt P35462). The data set can be described thus: Displacement of [3H] Spiperone from human D3 receptor expressed in CHO cells by competitive radioligand binding assay. The class given is cell-based.
For data set [14], the target named is T7, Alpha-1A adrenergic receptor (Homo sapiens) (UniProt P35348).
T7 sequence (whole entry): T2 sequence (P35348 whole entry)
As to the kind of experiment: Antagonist activity at human alpha1A adrenergic receptor expressed in HEK293T cells assessed as accumulation of inositol monophosphate using d2-labelled IP1 conjugate incubated for 60 mins by HTRF assay. In kind it is functional, cell-based.

The target of data set [15] is Beta-2 adrenergic receptor (Homo sapiens, UniProt P07550). The data set can be described thus: Displacement of [3H] CGP12177 from beta2 adrenergic receptor (unknown origin).
Chain of Beta-2 adrenergic receptor (P07550 whole entry): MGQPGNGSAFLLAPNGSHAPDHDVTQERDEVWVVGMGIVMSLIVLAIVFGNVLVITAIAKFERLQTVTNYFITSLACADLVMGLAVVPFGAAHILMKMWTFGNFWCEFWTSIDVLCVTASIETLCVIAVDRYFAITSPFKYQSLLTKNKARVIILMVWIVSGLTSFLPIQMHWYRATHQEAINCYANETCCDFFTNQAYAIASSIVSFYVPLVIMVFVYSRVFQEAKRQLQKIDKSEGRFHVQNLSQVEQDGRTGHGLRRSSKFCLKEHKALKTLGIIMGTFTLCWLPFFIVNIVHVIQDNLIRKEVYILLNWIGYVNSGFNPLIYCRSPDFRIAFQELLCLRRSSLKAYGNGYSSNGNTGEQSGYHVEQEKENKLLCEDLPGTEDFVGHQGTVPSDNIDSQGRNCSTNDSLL
The target in data set [16] is 5-hydroxytryptamine receptor 2A (Homo sapiens, UniProt P28223). The data set can be described thus: Displacement of [3H] Ketanserin from 5HT2A receptor (unknown origin).
Chain of 5-hydroxytryptamine receptor 2A (P28223 whole entry): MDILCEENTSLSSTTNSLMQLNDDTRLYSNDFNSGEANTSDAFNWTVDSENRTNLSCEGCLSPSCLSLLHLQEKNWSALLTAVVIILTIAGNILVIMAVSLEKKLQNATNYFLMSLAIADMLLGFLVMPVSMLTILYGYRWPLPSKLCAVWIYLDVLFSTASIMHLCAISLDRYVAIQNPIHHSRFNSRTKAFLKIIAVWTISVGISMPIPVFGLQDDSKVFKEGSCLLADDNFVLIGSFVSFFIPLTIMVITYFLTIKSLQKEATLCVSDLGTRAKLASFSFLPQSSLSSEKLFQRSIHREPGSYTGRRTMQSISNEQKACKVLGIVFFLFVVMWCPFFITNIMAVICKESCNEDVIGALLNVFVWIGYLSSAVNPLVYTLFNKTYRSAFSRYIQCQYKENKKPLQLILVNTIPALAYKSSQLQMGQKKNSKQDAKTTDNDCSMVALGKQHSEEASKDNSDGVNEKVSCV
The target in the next data set is Mu-type opioid receptor (Homo sapiens, UniProt P35372). The data set can be described thus: Displacement of [3H] diprenorphine from mu opioid receptor (unknown origin). The method, boiled down: as §1
Chain of Mu-type opioid receptor (P35372 whole entry): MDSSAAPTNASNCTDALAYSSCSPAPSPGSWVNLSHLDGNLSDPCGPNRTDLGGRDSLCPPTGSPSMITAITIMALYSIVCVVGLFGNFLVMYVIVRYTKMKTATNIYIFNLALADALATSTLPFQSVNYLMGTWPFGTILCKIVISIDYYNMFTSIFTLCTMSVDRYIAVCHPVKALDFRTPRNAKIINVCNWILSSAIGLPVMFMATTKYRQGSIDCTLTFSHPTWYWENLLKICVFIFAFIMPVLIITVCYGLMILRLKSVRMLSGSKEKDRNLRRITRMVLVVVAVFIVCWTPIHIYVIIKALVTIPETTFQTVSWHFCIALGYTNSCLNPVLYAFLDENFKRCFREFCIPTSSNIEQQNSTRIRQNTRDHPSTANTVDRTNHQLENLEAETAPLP

SMILES strings stand for the structures. Calls of active or inactive are those of the source. The calls are words filed in the database; no cut-off is given here.

T3 sequence (P14416 whole entry): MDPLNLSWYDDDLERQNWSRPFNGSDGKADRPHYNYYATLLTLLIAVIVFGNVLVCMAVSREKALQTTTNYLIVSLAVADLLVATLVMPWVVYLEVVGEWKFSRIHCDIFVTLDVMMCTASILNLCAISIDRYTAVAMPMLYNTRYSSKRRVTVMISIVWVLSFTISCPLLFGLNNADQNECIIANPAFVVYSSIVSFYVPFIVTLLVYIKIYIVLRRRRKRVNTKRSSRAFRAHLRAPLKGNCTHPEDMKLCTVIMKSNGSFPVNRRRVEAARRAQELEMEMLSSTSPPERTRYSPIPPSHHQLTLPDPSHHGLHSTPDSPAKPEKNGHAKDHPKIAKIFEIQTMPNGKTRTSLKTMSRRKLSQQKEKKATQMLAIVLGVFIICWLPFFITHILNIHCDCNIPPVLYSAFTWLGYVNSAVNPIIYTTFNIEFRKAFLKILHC
Chain of Beta-1 adrenergic receptor (P08588 whole entry): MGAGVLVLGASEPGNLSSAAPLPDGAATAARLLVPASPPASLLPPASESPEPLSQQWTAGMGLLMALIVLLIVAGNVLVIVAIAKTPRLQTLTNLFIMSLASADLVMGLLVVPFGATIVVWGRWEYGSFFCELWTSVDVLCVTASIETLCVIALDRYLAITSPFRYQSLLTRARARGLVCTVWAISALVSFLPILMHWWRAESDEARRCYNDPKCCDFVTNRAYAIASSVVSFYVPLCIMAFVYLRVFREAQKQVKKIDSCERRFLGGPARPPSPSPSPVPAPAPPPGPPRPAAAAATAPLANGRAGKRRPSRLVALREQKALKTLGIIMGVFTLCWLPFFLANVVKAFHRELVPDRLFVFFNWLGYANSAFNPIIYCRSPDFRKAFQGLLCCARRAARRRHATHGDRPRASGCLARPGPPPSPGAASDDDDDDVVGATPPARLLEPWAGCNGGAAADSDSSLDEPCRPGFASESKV
Chain of D(3) dopamine receptor (P35462 whole entry): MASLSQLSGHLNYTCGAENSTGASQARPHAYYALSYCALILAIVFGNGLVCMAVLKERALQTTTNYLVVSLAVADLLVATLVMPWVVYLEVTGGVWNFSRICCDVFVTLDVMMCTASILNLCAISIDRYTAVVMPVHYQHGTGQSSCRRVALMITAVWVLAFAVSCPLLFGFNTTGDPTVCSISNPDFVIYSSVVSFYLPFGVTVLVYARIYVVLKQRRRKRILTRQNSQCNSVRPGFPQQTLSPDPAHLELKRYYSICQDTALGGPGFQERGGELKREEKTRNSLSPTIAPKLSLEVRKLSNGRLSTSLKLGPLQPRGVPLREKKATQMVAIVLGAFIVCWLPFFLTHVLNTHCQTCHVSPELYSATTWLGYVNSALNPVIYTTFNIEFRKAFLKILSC
Chain of Kappa-type opioid receptor (P41145 whole entry): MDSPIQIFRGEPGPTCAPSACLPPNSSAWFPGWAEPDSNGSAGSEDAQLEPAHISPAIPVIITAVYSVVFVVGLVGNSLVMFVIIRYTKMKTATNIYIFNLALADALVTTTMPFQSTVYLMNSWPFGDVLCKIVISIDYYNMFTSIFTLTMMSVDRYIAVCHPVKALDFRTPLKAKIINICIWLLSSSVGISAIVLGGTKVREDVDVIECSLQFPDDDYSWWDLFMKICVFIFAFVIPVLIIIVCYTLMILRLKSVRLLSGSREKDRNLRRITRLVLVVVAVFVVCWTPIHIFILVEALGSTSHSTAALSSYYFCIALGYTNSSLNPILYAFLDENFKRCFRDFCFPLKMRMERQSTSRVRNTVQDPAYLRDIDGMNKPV
Chain of Muscarinic acetylcholine receptor M3 (P20309 whole entry): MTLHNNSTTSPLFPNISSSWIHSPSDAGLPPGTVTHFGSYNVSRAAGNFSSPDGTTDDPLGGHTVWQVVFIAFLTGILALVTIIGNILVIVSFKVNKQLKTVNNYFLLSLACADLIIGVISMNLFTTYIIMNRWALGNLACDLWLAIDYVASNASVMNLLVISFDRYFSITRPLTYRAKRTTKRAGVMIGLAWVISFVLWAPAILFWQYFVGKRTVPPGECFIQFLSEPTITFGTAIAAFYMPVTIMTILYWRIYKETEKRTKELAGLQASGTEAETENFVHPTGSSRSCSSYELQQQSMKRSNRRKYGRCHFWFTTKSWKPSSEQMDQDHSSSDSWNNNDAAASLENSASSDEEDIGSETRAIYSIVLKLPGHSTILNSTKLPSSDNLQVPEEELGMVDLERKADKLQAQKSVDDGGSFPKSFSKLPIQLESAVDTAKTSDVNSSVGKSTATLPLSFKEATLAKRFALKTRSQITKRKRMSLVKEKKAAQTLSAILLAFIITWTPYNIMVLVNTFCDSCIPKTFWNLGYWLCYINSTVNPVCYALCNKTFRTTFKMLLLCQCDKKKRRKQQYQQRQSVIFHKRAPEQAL
Chain of D(1B) dopamine receptor (P21918 whole entry): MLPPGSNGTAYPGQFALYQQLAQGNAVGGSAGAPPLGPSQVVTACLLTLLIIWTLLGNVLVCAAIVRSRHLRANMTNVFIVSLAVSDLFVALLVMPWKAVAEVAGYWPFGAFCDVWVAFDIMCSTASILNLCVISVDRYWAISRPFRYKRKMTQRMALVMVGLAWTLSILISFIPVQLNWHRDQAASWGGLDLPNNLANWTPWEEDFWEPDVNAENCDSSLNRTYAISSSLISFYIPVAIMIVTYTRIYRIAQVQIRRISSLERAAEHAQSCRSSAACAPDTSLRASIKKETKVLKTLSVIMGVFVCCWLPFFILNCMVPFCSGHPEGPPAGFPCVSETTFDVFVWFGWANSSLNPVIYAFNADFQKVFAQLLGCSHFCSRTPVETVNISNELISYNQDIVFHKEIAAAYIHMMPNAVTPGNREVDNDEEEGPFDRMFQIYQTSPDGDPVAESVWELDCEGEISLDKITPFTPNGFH

For the molecule `COc1ccccc1N1CCN(CCCNC(=O)NN(Cc2ccccc2)c2ccccc2)CC1`, the Ki is 14000 nM in [1]; 340 nM on D(1B) dopamine receptor; 1.7 nM in [2]; 77 nM on D(2) dopamine receptor [3]; 73 nM on D(2) dopamine receptor [4]; 10000 nM in [5]. For the same molecule, the Ki on D(1A) dopamine receptor turned out to be 200 nM; in data set [6] it was 25000 nM; in data set [7], 25000 nM; in [8], 17 nM; in data set [10], 400 nM; in data set [11], 13000 nM. Moreover, the Ki came to 3900 nM in data set [12]; 170 nM on D(3) dopamine receptor; 1800 nM in data set [15]; 65 nM in data set [16]; 2000 nM at Mu-type opioid receptor. Moreover, the remaining at 2 h, 20 µM in data set [9] was determined as 10%. The Drug metabolism entry in data set [13] is recorded as “Metabolite_Detected”. The result in data set [14] was inactive.
